Data set [1] has as its target T1, Proto-oncogene tyrosine-protein kinase Src (Homo sapiens, UniProt P12931). The data set can be described thus: Inhibition of Src kinase at 10 uM. The gist of the method:
(§1)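 Kinase reaction with ATP and specific substrate, incubated 1 h at room temperature with test compound (1% DMSO final). Protease solution then added, followed by stabilizer. Read-out by […] at 485/530 nm.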

In data set [2] the target is T1, Proto-oncogene tyrosine-protein kinase Src.
In data set [3] the test system is A-431. The data set can be described thus: Inhibition of EGF-stimulated tyrosine phosphorylation in human A431 cells.
A short description of data set [4]: Tmax in Sprague-Dawley rat at 10 mg/kg, po. In kind it is ADME, organism-based. Details: dose 10 mg/kg, route oral. The following applies: in vivo. Put shortly: (§2)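 Single dose in Sprague–Dawley rats, iv or po. Rats fasted overnight before oral dosing and fed about 2 h after it; no fasting for iv. Approx. 0.3 mL blood drawn from the tail vein into heparin tubes at various times, then centrifuged to plasma and held at −80 °C. Compound measured by LCMS. t1/2 = 0.693/Ke; AUC by linear trapezoidal rule to 5 h plus extrapolation.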

Data set [5] can be described thus: Half life in Sprague-Dawley rat at 5 mg/kg, iv. It is filed as ADME, organism-based. Details: dose 5 mg/kg, route intravenous. The following applies: in vivo. Put shortly: as §2
For data set [6], the system named is A-431. Nature of the data set: Inhibition of ERK phosphorylation in human A431 cells at 0.1 uM by Western blot analysis. In kind it is cell-based. To be noted: TDE = time-dependent effect. The gist of the method: (§3)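 PC3 or A431 cells grown 48 h in 6 cm dishes, then exposed to 0.1 µM compound for varying times. Lysed on ice in Tris pH 7.5/NaCl/EDTA/Triton X-100/DTT/PMSF/glycerol with protease inhibitors, then spun. Protein measured by dye-binding assay. Run on 10% SDS-PAGE, blotted to PVDF, blocked 1 h in 5% milk, and probed for phospho and total ERK and p90RSK.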

The test system of data set [7] is PC-3. The data set can be described thus: Inhibition of ERK phosphorylation in human PC3 cells at 0.1 uM after 6 hrs by Western blot analysis. In kind it is cell-based. Put shortly:
as §3
(A western blot detects proteins with antibodies after separation by electrophoresis.)

In data set [8] the test system is A-431. Nature of the data set: Inhibition of ERK phosphorylation in human A431 cells at 0.1 uM after 6 hrs by Western blot analysis. It is filed as cell-based. The gist of the method: as §3
Data set [9] is described as follows: AUC in Sprague-Dawley rat at 5 mg/kg, iv. It is filed as ADME, organism-based. Details: dose 5 mg/kg, route intravenous. To be noted: plasma. Put shortly:
as §2

In data set [10] the target is Epidermal growth factor receptor (Homo sapiens, UniProt P00533).
Sequence of Epidermal growth factor receptor (P00533 whole entry): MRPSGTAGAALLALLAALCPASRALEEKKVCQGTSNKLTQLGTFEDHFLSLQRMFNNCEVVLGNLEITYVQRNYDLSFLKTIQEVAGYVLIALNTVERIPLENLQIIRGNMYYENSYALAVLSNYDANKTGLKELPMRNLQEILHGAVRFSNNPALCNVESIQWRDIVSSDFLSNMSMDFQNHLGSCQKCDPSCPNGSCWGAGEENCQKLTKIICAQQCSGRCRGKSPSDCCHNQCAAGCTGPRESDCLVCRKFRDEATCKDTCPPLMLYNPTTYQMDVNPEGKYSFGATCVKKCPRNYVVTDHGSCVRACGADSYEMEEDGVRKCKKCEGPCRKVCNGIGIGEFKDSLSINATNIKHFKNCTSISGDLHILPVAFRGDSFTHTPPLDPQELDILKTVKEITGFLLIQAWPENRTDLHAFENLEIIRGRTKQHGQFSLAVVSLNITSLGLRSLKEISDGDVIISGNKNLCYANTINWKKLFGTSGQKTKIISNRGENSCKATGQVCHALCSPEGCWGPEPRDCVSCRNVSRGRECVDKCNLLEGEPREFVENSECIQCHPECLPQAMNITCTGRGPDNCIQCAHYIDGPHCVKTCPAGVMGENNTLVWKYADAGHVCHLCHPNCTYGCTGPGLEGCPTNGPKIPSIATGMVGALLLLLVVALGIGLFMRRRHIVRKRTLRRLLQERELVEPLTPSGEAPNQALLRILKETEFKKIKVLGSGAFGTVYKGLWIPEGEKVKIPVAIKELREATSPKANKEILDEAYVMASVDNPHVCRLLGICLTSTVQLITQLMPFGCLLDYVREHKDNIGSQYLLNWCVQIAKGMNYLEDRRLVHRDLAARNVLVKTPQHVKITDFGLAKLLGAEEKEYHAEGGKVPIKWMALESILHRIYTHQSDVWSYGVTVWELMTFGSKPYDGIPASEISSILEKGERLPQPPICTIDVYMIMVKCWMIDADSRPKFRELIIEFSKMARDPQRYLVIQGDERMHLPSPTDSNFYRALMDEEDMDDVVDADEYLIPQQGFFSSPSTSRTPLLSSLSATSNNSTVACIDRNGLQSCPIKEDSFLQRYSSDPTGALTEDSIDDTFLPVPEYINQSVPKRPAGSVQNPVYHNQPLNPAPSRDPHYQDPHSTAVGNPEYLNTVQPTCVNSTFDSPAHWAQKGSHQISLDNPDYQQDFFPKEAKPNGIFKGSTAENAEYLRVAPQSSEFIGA
Data set [11] concerns A-431. Nature of the data set: Antiproliferative activity against human A431 cells after 72 hrs by SRB assay. It is filed as functional, cell-based. The gist of the method: (§4)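 Cells seeded at 10,000–15,000 per well and held at 37 °C, 5% CO2. After 24 h compound added across a concentration range for 72 h. Cells then fixed with cold 10% TCA and stained with sulforhodamine B (0.4% in 1% acetic acid). Dye solubilized in 10 mM Tris base and absorbance read. GI50 from [(Ti−Tz)/(C−Tz)]×100 = 50. PC3 and SK-BR3 grown in RPMI 1640 with 10% FBS; A431 and MCF-7 in DMEM with 10% FBS.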
On the technique in general: The SRB assay estimates cell density from bound dye.

The subject of another data set is MCF7. The data set can be described thus: Antiproliferative activity against human MCF7 cells at < 10 uM after 72 hrs by SRB assay. In kind it is functional, cell-based. Put shortly:
as §4

Data set [12] is described as follows: Cmax in Sprague-Dawley rat at 5 mg/kg, iv. In kind it is ADME, organism-based. Details: dose 5 mg/kg, route intravenous. The following applies: in vivo. Put shortly:
as §2

Data set [13] relates to PC-3. Nature of the data set: Antiproliferative activity against human PC3 cells after 72 hrs by SRB assay. In kind it is functional, cell-based. Put shortly:
as §4

Data set [14] concerns the target Ribosomal protein S6 kinase alpha-1 (Homo sapiens) (UniProt Q15418). Nature of the data set: Inhibition of p90RSK phosphorylation in human A431 cells at 0.1 uM by Western blot analysis. It is filed as cell-based. To be noted: A-431, TDE = time-dependent effect. The gist of the method: as §3
A short description of data set [15]: Tmax in Sprague-Dawley rat plasma at 10 mg/kg, iv and po. In kind it is ADME, organism-based. Details: dose 10 mg/kg, route oral.
The test system of data set [16] is PC-3. The data set can be described thus: Inhibition of ERK phosphorylation in human PC3 cells at 0.1 uM by Western blot analysis. It is filed as cell-based. To be noted: TDE = time-dependent effect. The gist of the method:
as §3

The subject of another data set is Rattus norvegicus. Nature of the data set: Cmax in Sprague-Dawley rat plasma at 10 mg/kg, iv and po. In kind it is ADME, organism-based. Details: dose 10 mg/kg, route oral. To be noted: in vivo.
Data set [17] in a line: Cmax in Sprague-Dawley rat at 10 mg/kg, po. It is filed as ADME, organism-based. Details: dose 10 mg/kg, route oral. To be noted: in vivo. Put shortly:
as §2

Data set [18] can be described thus: AUC in Sprague-Dawley rat at 10 mg/kg, po. It is filed as ADME, organism-based. Details: dose 10 mg/kg, route oral. The following applies: plasma. The gist of the method: as §2
Data set [19] has as its target Ribosomal protein S6 kinase alpha-1 (Homo sapiens) (UniProt Q15418). The data set can be described thus: Inhibition of p90RSK phosphorylation in human PC3 cells at 0.1 uM after 6 hrs by Western blot analysis. To be noted: PC-3. It is filed as cell-based. Put shortly:
as §3

The next data set has as its system SK-BR-3. The data set can be described thus: Antiproliferative activity against human SKBR3 cells expressing HER2 at < 10 uM after 72 hrs by SRB assay. In kind it is functional, cell-based. Put shortly: as §4
Data set [20] can be described thus: Half life in Sprague-Dawley rat at 10 mg/kg, po. In kind it is ADME, organism-based. Details: dose 10 mg/kg, route oral. To be noted: in vivo. The gist of the method: as §2
The target in data set [21] is Ribosomal protein S6 kinase alpha-1 (Homo sapiens) (UniProt Q15418). The data set can be described thus: Inhibition of p90RSK phosphorylation in human A431 cells at 0.1 uM after 6 hrs by Western blot analysis. In kind it is cell-based. To be noted: A-431. Put shortly:
as §3

The nature of data set [22]: Tmax in Sprague-Dawley rat at 5 mg/kg, iv. It is filed as ADME, organism-based. Details: dose 5 mg/kg, route intravenous. The following applies: in vivo. The gist of the method: as §2
Data set [23] concerns the target Vascular endothelial growth factor receptor 2 (Homo sapiens) (UniProt P35968). Nature of the data set: Inhibition of VEGFR2 at 10 uM. Put shortly: as §1
Data set [24] deals with Ribosomal protein S6 kinase alpha-1 (Homo sapiens) (UniProt Q15418). Nature of the data set: Inhibition of p90RSK phosphorylation in human PC3 cells at 0.1 uM by Western blot analysis. In kind it is cell-based. The following applies: PC-3, TDE = time-dependent effect. The gist of the method:
as §3

Data set [25] is described as follows: Oral bioavailability in Sprague-Dawley rat at 10 mg/kg, po. The following applies: in vivo. In kind it is ADME, organism-based. Put shortly: as §2

Calls of active or inactive are those of the source.

The term IC50 denotes the concentration that gives 50% inhibition. Lower therefore signals greater potency in that assay. The Tmax is the time from dosing to the highest level. Broadly, the half-life is the time needed for the level to fall by half in the phase considered. A word on the AUC: it is concentration integrated over time. By Cmax is commonly meant the highest concentration seen after dosing. As a reminder, the bioavailability is the share of a dose that reaches the circulation, judged against a reference dose that is usually intravenous. Read a low bioavailability as little systemic uptake.

Sequence of Ribosomal protein S6 kinase alpha-1 (Homo sapiens) (Q15418 whole entry): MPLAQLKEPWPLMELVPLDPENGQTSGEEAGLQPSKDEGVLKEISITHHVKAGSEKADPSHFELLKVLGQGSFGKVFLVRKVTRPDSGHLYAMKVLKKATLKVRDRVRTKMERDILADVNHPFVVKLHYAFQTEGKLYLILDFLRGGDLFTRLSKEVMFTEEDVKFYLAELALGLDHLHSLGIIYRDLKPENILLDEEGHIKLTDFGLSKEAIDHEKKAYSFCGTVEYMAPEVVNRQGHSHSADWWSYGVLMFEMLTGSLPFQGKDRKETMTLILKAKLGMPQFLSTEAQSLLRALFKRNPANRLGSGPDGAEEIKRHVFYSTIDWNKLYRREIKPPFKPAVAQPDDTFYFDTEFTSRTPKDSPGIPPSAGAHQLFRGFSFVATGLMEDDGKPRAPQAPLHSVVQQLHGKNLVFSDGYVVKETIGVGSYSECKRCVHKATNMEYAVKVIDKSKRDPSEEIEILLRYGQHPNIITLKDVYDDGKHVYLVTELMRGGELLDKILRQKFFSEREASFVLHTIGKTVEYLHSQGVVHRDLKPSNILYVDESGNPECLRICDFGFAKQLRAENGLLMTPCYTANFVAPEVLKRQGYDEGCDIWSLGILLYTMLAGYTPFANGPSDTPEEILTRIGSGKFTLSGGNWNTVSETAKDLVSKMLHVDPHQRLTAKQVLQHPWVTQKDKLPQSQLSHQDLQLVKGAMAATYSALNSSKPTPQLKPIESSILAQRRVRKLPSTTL
T1 sequence (P12931 2-536 limits assumed): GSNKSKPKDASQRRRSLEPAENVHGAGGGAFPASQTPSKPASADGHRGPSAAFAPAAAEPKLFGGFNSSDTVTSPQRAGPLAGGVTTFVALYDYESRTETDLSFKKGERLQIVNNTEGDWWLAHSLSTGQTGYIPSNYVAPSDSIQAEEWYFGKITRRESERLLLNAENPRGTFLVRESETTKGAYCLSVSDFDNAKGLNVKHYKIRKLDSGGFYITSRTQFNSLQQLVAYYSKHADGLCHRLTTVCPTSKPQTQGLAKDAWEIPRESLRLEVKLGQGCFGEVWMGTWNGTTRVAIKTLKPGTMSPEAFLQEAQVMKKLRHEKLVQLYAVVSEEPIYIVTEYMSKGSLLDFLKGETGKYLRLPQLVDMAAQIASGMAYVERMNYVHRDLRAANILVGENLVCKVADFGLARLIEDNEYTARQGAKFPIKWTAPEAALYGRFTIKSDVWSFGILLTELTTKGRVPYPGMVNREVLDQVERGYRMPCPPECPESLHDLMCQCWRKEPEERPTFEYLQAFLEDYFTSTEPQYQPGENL
Sequence of Vascular endothelial growth factor receptor 2 (Homo sapiens) (P35968 whole entry): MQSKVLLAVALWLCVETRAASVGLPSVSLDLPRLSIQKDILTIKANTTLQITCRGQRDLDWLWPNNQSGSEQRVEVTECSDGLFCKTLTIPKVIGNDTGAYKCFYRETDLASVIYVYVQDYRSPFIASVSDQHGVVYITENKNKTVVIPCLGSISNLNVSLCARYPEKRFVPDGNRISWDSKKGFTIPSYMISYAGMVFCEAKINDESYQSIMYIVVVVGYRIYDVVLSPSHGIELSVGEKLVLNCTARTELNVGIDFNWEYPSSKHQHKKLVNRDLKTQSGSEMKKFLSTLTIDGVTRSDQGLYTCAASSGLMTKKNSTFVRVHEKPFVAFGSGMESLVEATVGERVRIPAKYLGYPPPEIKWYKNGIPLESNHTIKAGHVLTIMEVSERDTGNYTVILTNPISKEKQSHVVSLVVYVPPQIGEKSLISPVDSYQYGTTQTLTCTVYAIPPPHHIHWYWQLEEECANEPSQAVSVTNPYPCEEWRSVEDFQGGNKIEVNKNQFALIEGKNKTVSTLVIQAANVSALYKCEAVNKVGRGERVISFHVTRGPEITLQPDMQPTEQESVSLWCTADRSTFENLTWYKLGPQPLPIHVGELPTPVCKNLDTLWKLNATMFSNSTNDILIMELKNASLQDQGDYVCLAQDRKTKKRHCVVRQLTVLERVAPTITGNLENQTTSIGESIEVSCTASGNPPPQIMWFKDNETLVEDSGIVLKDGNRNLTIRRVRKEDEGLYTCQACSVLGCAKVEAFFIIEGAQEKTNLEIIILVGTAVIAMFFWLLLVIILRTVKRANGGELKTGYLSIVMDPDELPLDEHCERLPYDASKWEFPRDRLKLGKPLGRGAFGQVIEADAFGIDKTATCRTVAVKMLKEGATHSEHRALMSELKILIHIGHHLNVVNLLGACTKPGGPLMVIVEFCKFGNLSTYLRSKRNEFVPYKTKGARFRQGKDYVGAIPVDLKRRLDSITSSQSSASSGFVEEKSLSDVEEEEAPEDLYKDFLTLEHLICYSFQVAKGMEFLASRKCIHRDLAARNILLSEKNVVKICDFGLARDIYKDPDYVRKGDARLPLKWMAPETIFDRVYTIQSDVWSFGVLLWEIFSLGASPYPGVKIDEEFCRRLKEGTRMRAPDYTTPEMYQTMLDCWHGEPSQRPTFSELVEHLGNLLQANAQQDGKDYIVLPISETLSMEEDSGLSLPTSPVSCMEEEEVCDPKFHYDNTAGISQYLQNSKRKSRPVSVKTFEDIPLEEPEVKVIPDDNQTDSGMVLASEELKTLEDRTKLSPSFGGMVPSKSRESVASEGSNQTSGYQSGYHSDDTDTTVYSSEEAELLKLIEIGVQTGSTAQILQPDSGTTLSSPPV

Turning to `COCCOc1cc2ncnc(Nc3ccc(F)c(Cl)c3)c2cc1NC(=O)[C@@H]1CCCN1`, the result in [1] was Active. In addition, the IC50 in data set [2] stood at 300 nM.
Consider `COCCOc1cc2ncnc(Nc3c(Cl)ccc4c3OCO4)c2cc1NC(=O)[C@@H]1CCCN1`, for which the IC50 with A-431 [3] was determined as 780 nM; in data set [10] it was 7130 nM; in data set [2], 89 nM. Further, the time of peak concentration (Tmax) in data set [4] turned out to be 4 h; in [15], 1 h; in [22], 4.8 min. In addition, the half-life in [5] was 6.1 h; in data set [20] it was 5.4 h. Besides, the Activity entry with A-431 [6] was “tde”; with A-431 [11] it was “Dose-dependent effect”; in the data set with PC-3 [13], “Dose-dependent effect”; in data set [14] it was “tde”; in the data set with PC-3 [16] it was “tde”; in [24] it was “tde”. Also, the outcome (with PC-3 [7]; in the data set with A-431 [8]; in [19]; in data set [21]) was Active. The results for the AUC in [9] and in data set [18] were 2400 ng·h/mL and 1240 ng·h/mL, respectively. For the same compound, the outcome (with MCF7; with SK-BR-3; in data set [23]) was inactive. Also, the Cmax in [12] amounted to 2010 nM; in the data set on Rattus norvegicus, 400 nM; in data set [17], 120 nM. For the same compound, the bioavailability in [25] was 20.4%.
On to `CCN1CCN(Cc2ccc(-c3cc4c(N[C@@H](C)c5ccccc5)ncnc4[nH]3)cc2)CC1`, for which, in data set [1], the result was Active.
Regarding `C=CC(=O)Nc1cc2c(Nc3cc(OC)c(Cl)cc3OC)ncnc2cc1OCC1CCN(C)CC1`, the result in data set [1] was Active.
Consider `CN(C)CCC(=O)Nc1cc2c(Nc3ccc(F)c(Cl)c3)ncnc2cc1OCCCN1CCOCC1`, for which the outcome in [1] was Active.
